Tested on: Mythimna separata
Assay: Larvicidal activity against Mythimna separata (Oriental armyworm) in compound treated corn leaves at 10 mg/L at 25 +/- 1 degC measured after 4 days
Assay type: functional

Compound	Activity [%]
O=C(NC(=O)c1c(F)cccc1F)Nc1ccc(Cl)cc1 [DIFLUBENZURON]	100
CNC(=O)ON=C(C)SC [METHOMYL]	100
Cc1cccc(OC(=O)N(C)SN(C(=O)NC(=O)c2c(F)cccc2F)c2ccc(C(F)(F)F)cc2)c1 [Penfluron-S-MTMC]	100
O=C(NC(=O)c1ccccc1Cl)Nc1ccc(OC(F)(F)F)cc1 [TRIFLUMURON]	100

Tested on: Mythimna separata
Assay: Larvicidal activity against Mythimna separata (Oriental armyworm ) in compound treated corn leaves at 0.5 mg/L at 25 +/- 1 degC measured after 4 days
Assay type: functional
In short: (§1)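 Foliar-application assay on laboratory-reared Oriental armyworm (Mythimna (Pseudaletia) separata), run at 25 ± 1 °C. Larvae were scored dead or alive, and mortality was corrected by Abbott's formula on a 0–100% scale, where 0 = no activity and 100 = total kill. Bioassays were repeated as statistics required.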

Compound	Activity [%]
O=C(NC(=O)c1c(F)cccc1F)Nc1ccc(Cl)cc1 [DIFLUBENZURON]	100
Cc1cccc(OC(=O)N(C)SN(C(=O)NC(=O)c2c(F)cccc2F)c2ccc(C(F)(F)F)cc2)c1 [Penfluron-S-MTMC]	95
O=C(NC(=O)c1ccccc1Cl)Nc1ccc(OC(F)(F)F)cc1 [TRIFLUMURON]	40

Tested on: Mythimna separata
Assay: Larvicidal activity against Mythimna separata (Oriental armyworm) in compound treated corn leaves at 50 mg/L at 25 +/- 1 degC measured after 4 days
Assay type: functional
In short: as §1

Compound	Activity [%]
O=C(NC(=O)c1c(F)cccc1F)Nc1ccc(Cl)cc1 [DIFLUBENZURON]	100
Cc1cccc(OC(=O)N(C)SN(C(=O)NC(=O)c2c(F)cccc2F)c2ccc(C(F)(F)F)cc2)c1 [Penfluron-S-MTMC]	100
O=C(NC(=O)c1ccccc1Cl)Nc1ccc(OC(F)(F)F)cc1 [TRIFLUMURON]	100

Tested on: Mythimna separata
Assay: Larvicidal activity against Mythimna separata (Oriental armyworm) in compound treated corn leaves at 100 mg/L at 25 +/- 1 degC measured after 4 days
Assay type: functional

Compound	Activity [%]
O=C(NC(=O)c1c(F)cccc1F)Nc1ccc(Cl)cc1 [DIFLUBENZURON]	0
CNC(=O)ON=C(C)SC [METHOMYL]	100
O=C(NC(=O)c1ccccc1Cl)Nc1ccc(OC(F)(F)F)cc1 [TRIFLUMURON]	0

Tested on: Mythimna separata
Assay: Larvicidal activity against Mythimna separata (Oriental armyworm) in compound treated corn leaves at 1 mg/L at 25 +/- 1 degC measured after 4 days
Assay type: functional
In short: as §1

Compound	Activity [%]
O=C(NC(=O)c1c(F)cccc1F)Nc1ccc(Cl)cc1 [DIFLUBENZURON]	100
Cc1cccc(OC(=O)N(C)SN(C(=O)NC(=O)c2c(F)cccc2F)c2ccc(C(F)(F)F)cc2)c1 [Penfluron-S-MTMC]	100
O=C(NC(=O)c1ccccc1Cl)Nc1ccc(OC(F)(F)F)cc1 [TRIFLUMURON]	95

Tested on: Mythimna separata
Assay: (§2) Larvicidal activity against Mythimna separata (Oriental armyworm) in compound treated corn leaves at […] at 25 +/- 1 degC measured after 4 days
Assay type: functional

Compound	Activity [%]
O=C(NC(=O)c1c(F)cccc1F)Nc1ccc(Cl)cc1 [DIFLUBENZURON]	100
CNC(=O)ON=C(C)SC [METHOMYL]	0
Cc1cccc(OC(=O)N(C)SN(C(=O)NC(=O)c2c(F)cccc2F)c2ccc(C(F)(F)F)cc2)c1 [Penfluron-S-MTMC]	100
O=C(NC(=O)c1ccccc1Cl)Nc1ccc(OC(F)(F)F)cc1 [TRIFLUMURON]	100

Tested on: Mythimna separata
Assay: Larvicidal activity against Mythimna separata (Oriental armyworm) in compound treated corn leaves at 25 mg/L at 25 +/- 1 degC measured after 4 days
Assay type: functional

Compound	Activity [%]
O=C(NC(=O)c1c(F)cccc1F)Nc1ccc(Cl)cc1 [DIFLUBENZURON]	100
Cc1cccc(OC(=O)N(C)SN(C(=O)NC(=O)c2c(F)cccc2F)c2ccc(C(F)(F)F)cc2)c1 [Penfluron-S-MTMC]	100
O=C(NC(=O)c1ccccc1Cl)Nc1ccc(OC(F)(F)F)cc1 [TRIFLUMURON]	100

Tested on: Mythimna separata
Assay: Larvicidal activity against Mythimna separata (Oriental armyworm) in compound treated corn leaves at 5 mg/L at 25 +/- 1 degC measured after 4 days
Assay type: functional

Compound	Activity [%]
O=C(NC(=O)c1c(F)cccc1F)Nc1ccc(Cl)cc1 [DIFLUBENZURON]	100
CNC(=O)ON=C(C)SC [METHOMYL]	62
Cc1cccc(OC(=O)N(C)SN(C(=O)NC(=O)c2c(F)cccc2F)c2ccc(C(F)(F)F)cc2)c1 [Penfluron-S-MTMC]	100
O=C(NC(=O)c1ccccc1Cl)Nc1ccc(OC(F)(F)F)cc1 [TRIFLUMURON]	100

Tested on: Mythimna separata
Assay: as §2
Assay type: functional

Compound	Activity [%]
O=C(NC(=O)c1c(F)cccc1F)Nc1ccc(Cl)cc1 [DIFLUBENZURON]	45
Cc1cccc(OC(=O)N(C)SN(C(=O)NC(=O)c2c(F)cccc2F)c2ccc(C(F)(F)F)cc2)c1 [Penfluron-S-MTMC]	15
O=C(NC(=O)c1ccccc1Cl)Nc1ccc(OC(F)(F)F)cc1 [TRIFLUMURON]	20

— ChEMBL document CHEMBL3045515, “Insecticidal benzoylphenylurea-S-carbamate: a new propesticide with two effects of both benzoylphenylureas and carbamates” (2007)
